Reference: ChEMBL document CHEMBL1123978, “Synthesis and antineoplastic evaluation of 1,4-bis(aminoalkanamido)-9,10-anthracenediones” (J Med Chem, 1988)
Converted amounts (≈) assume the structure as drawn.

Assays:
L1210 = assay: Effective concentration required to inhibit by 50% the growth of L1210 cells; format: functional, cell-based; details: Mus musculus
Method in brief: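 Mouse L1210 leukemia cells were grown in RPMI 1640 with 5% fetal calf serum, penicillin and streptomycin at 37 °C in humidified air–5% CO2, and seeded at 5 × 10⁴ cells/mL. Compounds dissolved in 50% ethanol were added at four concentrations. EC50 is the concentration giving 50% growth inhibition after 48 h, measured by cell protein content.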

HeLa = assay: Effective concentration required to inhibit by 50% the growth of HeLa S3 cells; format: functional, cell-based; details: Homo sapiens
Method in brief: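 HeLa S3 cultures were given compounds dissolved in water, at final concentrations of 0.005–5 μg/mL in the incubation medium. EC50 is the concentration that inhibited the increment of cellular protein by 50%, read from dose-response curves.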

P338 [1] = assay: Ratio of medium survival time expressed as percent of untreated controls(dose 3.12 mg/kg); format: functional, Mus musculus
Method in brief: (§1)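 BDF1 mice inoculated ip on day 0 with 10^6 P388 lymphocytic leukemia cells. Drug given ip on days 1–5 following NCI protocols, at the dose stated. Eight mice per treatment group. Mean survival time was computed per group, and % T/C = (MST treated/MST control) × 100.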

P338 [2] = assay: Survivor recorded on day 4 after day of first injection as a measure of drug toxicity(dose 6.25 mg/kg); 6/6; format: functional, Mus musculus
P338 [3] = assay: Survivor recorded on day 4 after day of first injection as a measure of drug toxicity(dose 25 mg/kg); 6/6; format: functional, Mus musculus
P338 [4] = assay: Ratio of medium survival time expressed as percent of untreated controls(dose 25 mg/kg); format: functional, Mus musculus; method in brief: as §1
P338 [5] = assay: Survivor recorded on day 4 after day of first injection as a measure of drug toxicity(dose 3.12 mg/kg); 6/6; format: functional, Mus musculus
P338 [6] = assay: Survivor recorded on day 4 after day of first injection as a measure of drug toxicity(dose 12.5 mg/kg); 6/6; format: functional, Mus musculus
P338 [7] = assay: Ratio of medium survival time expressed as percent of untreated controls(dose 12.5 mg/kg); format: functional, Mus musculus; method in brief: as §1
P338 [8] = assay: Ratio of medium survival time expressed as percent of untreated controls(dose 6.25 mg/kg); format: functional, Mus musculus; method in brief: as §1
P338 [9] = assay: Ratio of medium survival time expressed as percent of untreated controls (dose 2.5 mg/kg); format: functional, Mus musculus; method in brief: as §1
P338 [10] = assay: Survivor recorded on day 4 after day of first injection as a measure of drug toxicity(dose 1.25 mg/kg); 8/8; format: functional, Mus musculus
P338 [11] = assay: Survivor recorded on day 4 after day of first injection as a measure of drug toxicity (dose 2.5 mg/kg); 8/8; format: functional, Mus musculus
P338 [12] = assay: Ratio of medium survival time expressed as percent of untreated controls(dose 1.25 mg/kg); format: functional, Mus musculus; method in brief: as §1
P338 [13] = assay: Ratio of medium survival time expressed as percent of untreated controls (dose 10 mg/kg); format: functional, Mus musculus; method in brief: as §1
P338 [14] = assay: Ratio of medium survival time expressed as percent of untreated controls (dose 20 mg/kg); format: functional, Mus musculus; method in brief: as §1
P338 [15] = assay: Ratio of medium survival time expressed as percent of untreated controls(dose 40 mg/kg); Toxic; format: functional, organism-based; parameters: dose 40 mg/kg; details: Mus musculus, at 40 mg/kg; method in brief: as §1
P338 [16] = assay: Survivor recorded on day 4 after day of first injection as a measure of drug toxicity (dose 10 mg/kg); 8/8; format: functional, Mus musculus
P338 [17] = assay: Ratio of medium survival time expressed as percent of untreated controls (dose 5 mg/kg); format: functional, Mus musculus; method in brief: as §1
P338 [18] = assay: Survivor recorded on day 4 after day of first injection as a measure of drug toxicity (dose 20 mg/kg); 8/8; format: functional, Mus musculus
P338 [19] = assay: Survivor recorded on day 4 after day of first injection as a measure of drug toxicity (dose 5 mg/kg); 8/8; format: functional, Mus musculus
P338 [20] = assay: Survivor recorded on day 4 after day of first injection as a measure of drug toxicity (dose 40 mg/kg); 8/8; format: functional, Mus musculus
P338 [21] = assay: Survivor recorded on day 4 after day of first injection as a measure of drug toxicity(dose 1.5 mg/kg); 8/8; format: functional, Mus musculus
P338 [22] = assay: Ratio of medium survival time expressed as percent of untreated controls(dose 50 mg/kg); format: functional, Mus musculus; method in brief: as §1
P338 [23] = assay: Survivor recorded on day 4 after day of first injection as a measure of drug toxicity(dose 25 mg/kg); 8/8; format: functional, Mus musculus
P338 [24] = assay: Survivor recorded on day 4 after day of first injection as a measure of drug toxicity(dose 3.12 mg/kg); 8/8; format: functional, Mus musculus
P338 [25] = assay: Survivor recorded on day 4 after day of first injection as a measure of drug toxicity(dose 6.25 mg/kg); 8/8; format: functional, Mus musculus
P338 [26] = assay: Survivor recorded on day 4 after day of first injection as a measure of drug toxicity(dose 50 mg/kg); 8/8; format: functional, Mus musculus
P338 [27] = assay: Ratio of medium survival time expressed as percent of untreated controls(dose 1.5 mg/kg); format: functional, Mus musculus; method in brief: as §1
P338 [28] = assay: Survivor recorded on day 4 after day of first injection as a measure of drug toxicity(dose 12.5 mg/kg); 8/8; format: functional, Mus musculus
P338 [29] = assay: Ratio of medium survival time expressed as percent of untreated controls (dose 1.6 mg/kg); format: functional, Mus musculus; method in brief: as §1
P338 [30] = assay: Survivor recorded on day 4 after day of first injection as a measure of drug toxicity (dose 1.6 mg/kg); 8/8; format: functional, Mus musculus
P338 [31] = assay: Ratio of medium survival time expressed as percent of untreated controls (dose 6.25 mg/kg); format: functional, Mus musculus; method in brief: as §1
P338 [32] = assay: Survivor recorded on day 4 after day of first injection as a measure of drug toxicity (dose 25 mg/kg); 6/8; format: functional, Mus musculus
P338 [33] = assay: Ratio of medium survival time expressed as percent of untreated controls (dose 12.5 mg/kg); format: functional, Mus musculus; method in brief: as §1
P338 [34] = assay: Survivor recorded on day 4 after day of first injection as a measure of drug toxicity (dose 6.25 mg/kg); 8/8; format: functional, Mus musculus
P338 [35] = assay: Survivor recorded on day 4 after day of first injection as a measure of drug toxicity (dose 50 mg/kg); 0/8; format: functional, Mus musculus
P338 [36] = assay: Ratio of medium survival time expressed as percent of untreated controls (dose 25 mg/kg); Toxic; format: functional, organism-based; parameters: dose 25 mg/kg; details: Mus musculus, at 25 mg/kg
P338 [37] = assay: Survivor recorded on day 4 after day of first injection as a measure of drug toxicity (dose 12.5 mg/kg); 8/8; format: functional, Mus musculus
P338 [38] = assay: Ratio of medium survival time expressed as percent of untreated controls (dose 3.12 mg/kg); format: functional, Mus musculus; method in brief: as §1
P338 [39] = assay: Survivor recorded on day 4 after day of first injection as a measure of drug toxicity (dose 3.12 mg/kg); 8/8; format: functional, Mus musculus

In the case of `O=C1c2c(O)ccc(O)c2C(=O)c2c(NCCNCCO)ccc(NCCNCCO)c21` [MITOXANTRONE], the EC50 (L1210) is reported as greater than 5 µg/mL and the EC50 (HeLa) is reported as 0.55 µg/mL (≈ 1.24 µM).

Work on `O=C1c2ccccc2C(=O)c2c(NCCNCCO)ccc(NCCNCCO)c21` [AMETANTRONE] yielded a T/C (P338 [1]) of 190%, a Survival (P338 [2]) of 6 and an EC50 (L1210) of 1.77 µg/mL (≈ 4.29 µM). It also gave a Survival (P338 [3]) of 6, an EC50 (HeLa) of 0.17 µg/mL (≈ 0.412 µM) and a T/C (P338 [4]) of 200%. The Survival (P338 [5]) was 6, the Survival (P338 [6]) was 6 and the T/C (P338 [7]) was 300%. For the same molecule, the T/C (P338 [8]) was 210%.

Molecule `CNCCC(=O)Nc1ccc(NC(=O)CCNC)c2c1C(=O)c1ccccc1C2=O` has a T/C (P338 [9]) of 120%, a Survival (P338 [10]) of 8 and a Survival (P338 [11]) of 8. It also gave an EC50 (L1210) of 1.28 µg/mL (≈ 3.13 µM), an EC50 (HeLa) of 0.08 µg/mL (≈ 0.196 µM) and a T/C (P338 [12]) of 110%. For the same molecule, the T/C (P338 [13]) was 130%, the T/C (P338 [14]) was 120% and the T/C (P338 [15]) was “Toxic”. It also gave a Survival (P338 [16]) of 8, a T/C (P338 [17]) of 130% and a Survival (P338 [18]) of 8. For the same molecule, the Survival (P338 [19]) was 8 and the Survival (P338 [20]) was 8.

For `O=C(CNCCO)Nc1ccc(NC(=O)CNCCO)c2c1C(=O)c1ccccc1C2=O`, the EC50 (L1210) was greater than 5 µg/mL and the EC50 (HeLa) was 1.41 µg/mL (≈ 3.2 µM).

With `CNCC(=O)Nc1ccc(NC(=O)CNC)c2c1C(=O)c1ccccc1C2=O` the T/C (P338 [1]) was 100%, the Survival (P338 [21]) was 8 and the T/C (P338 [22]) was 111%. For the same molecule, the EC50 (L1210) was 0.79 µg/mL (≈ 2.08 µM), the EC50 (HeLa) was 0.14 µg/mL (≈ 0.368 µM) and the Survival (P338 [23]) was 8. The T/C (P338 [4]) was 100%, the Survival (P338 [24]) was 8 and the Survival (P338 [25]) was 8. It also gave a Survival (P338 [26]) of 8, a T/C (P338 [27]) of 100% and a T/C (P338 [7]) of 100%. It also gave a T/C (P338 [8]) of 111% and a Survival (P338 [28]) of 8.

In the case of `CN(C)CCC(=O)Nc1ccc(NC(=O)CCN(C)C)c2c1C(=O)c1ccccc1C2=O`, the T/C (P338 [29]) is reported as 91%, the Survival (P338 [30]) is reported as 8 and the T/C (P338 [31]) is reported as 100%. For the same molecule, the EC50 (L1210) was 0.36 µg/mL (≈ 0.825 µM), the Survival (P338 [32]) was 6 and the EC50 (HeLa) was 0.05 µg/mL (≈ 0.115 µM). For the same molecule, the T/C (P338 [33]) was 100%, the Survival (P338 [34]) was 8 and the Survival (P338 [35]) was 0. For the same molecule, the T/C (P338 [36]) was “Toxic”, the Survival (P338 [37]) was 8 and the T/C (P338 [38]) was 91%. The Survival (P338 [39]) was 8.

`CN(C)CC(=O)Nc1ccc(NC(=O)CN(C)C)c2c1C(=O)c1ccccc1C2=O` gave an EC50 (L1210) of 2.26 µg/mL (≈ 5.53 µM) and an EC50 (HeLa) of 0.39 µg/mL (≈ 0.955 µM).
